Calls of active or inactive are those of the source. The calls are words filed in the database; no cut-off is given here.
Columns and labels:
Type in all cases: functional, organism-based
Gallus gallus [1] = assay: Induction of bone calcium mobilization in rachitic white leghorn cockerel assessed as Ca2+ level in serum at 32.5 nmol, ip measured up to 96 hrs by atomic absorption spectrometric analysis relative to control
Method in brief: (§1)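 Cockerels raised 3 weeks on rachitogenic low-calcium diet without vitamin D, then zero-calcium diet for 3 days before assay. Compound given ip in 0.2 ml 1,2-propanediol-ethanol (3/1); -D controls received solvent only, +D controls 6.5 nmol vitamin D3 24 h before assay. Serum Ca2+ measured by atomic absorption spectrometry on diluted serum. Mean ± SEM, 8-10 birds.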

Gallus gallus [2] = assay: Induction of intestinal [45Ca2+] absorption in rachitic white leghorn cockerel assessed as radioactivity in serum up to 97.5 nmol, ip measured at 24 hrs relative to control
Method in brief: (§2)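 Rachitic chicks (3 weeks on low-calcium diet lacking vitamin D, then zero-calcium diet for 3 days) were dosed ip in 0.2 ml propanediol-ethanol (3/1); solvent-only -D controls. At assay, 5 µCi 45Ca2+ plus 4 mg 40Ca2+ carrier was placed into the surgically exposed duodenum under light ether anesthesia. Serum radioactivity (0.2 ml) read 30 min later. Mean ± SEM, 8-10 birds.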

Gallus gallus [3] = assay: Induction of intestinal [45Ca2+] absorption in rachitic white leghorn cockerel assessed as radioactivity in serum at 32.5 nmol, ip measured up to 96 hrs relative to control; method in brief: as §2
Gallus gallus [4] = assay: Induction of bone calcium mobilization in rachitic white leghorn cockerel assessed as Ca2+ level in serum up to 97.5 nmol, ip measured at 24 hrs by atomic absorption spectrometric analysis relative to control; method in brief: as §1
Gallus gallus [5] = assay: Induction of bone calcium mobilization in rachitic white leghorn cockerel assessed as Ca2+ level in serum up to 78 nmol, ip treated 24 hrs prior to testing measured at 24 hrs post treatment by atomic absorption spectrometric analysis
Method in brief: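 White Leghorn cockerels reared 3 weeks on a rachitogenic low-calcium diet without vitamin D, then zero-calcium diet for 3 days before assay. Single intraperitoneal dose in 0.2 ml 1,2-propanediol-ethanol (3/1) 24 h before assay; vehicle-only rachitic and vitamin D3 controls. Blood taken after decapitation and allowed to clot. Serum calcium measured by atomic absorption spectrometry on diluted samples. Mean ± SEM, 8-10 birds.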

Gallus gallus [6] = assay: Induction of intestinal [45Ca2+] absorption in rachitic white leghorn cockerel assessed as radioactivity in serum up to 78 nmol, ip treated 24 hrs prior to testing measured at 24 hrs post treatment
Method in brief: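 Rachitic White Leghorn cockerels (3 weeks rachitogenic low-calcium diet without vitamin D, zero-calcium diet for the last 3 days). Dosed intraperitoneally in 0.2 ml propanediol-ethanol (3/1) 24 h before assay. Under light ether anaesthesia the duodenum was exposed and given 5 μCi 45Ca2+ plus 4 mg carrier 40Ca2+. After 30 min, decapitation; radioactivity counted in 0.2 ml serum. Mean ± SEM, 8-10 birds.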

Gallus gallus [7] = assay: Induction of bone calcium mobilization in rachitic white leghorn cockerel assessed as Ca2+ level in serum at 130 nmol, ip measured at 24 hrs by atomic absorption spectrometric analysis; method in brief: as §1
Gallus gallus [8] = assay: Induction of intestinal [45Ca2+] absorption in rachitic white leghorn cockerel assessed as radioactivity in serum at 130 nmol, ip measured at 24 hrs; method in brief: as §2

| Compound | Activity (Gallus gallus [1]) | Activity (Gallus gallus [2]) | Activity (Gallus gallus [3]) | Activity (Gallus gallus [4]) | Activity (Gallus gallus [5]) | Activity (Gallus gallus [6]) | Activity (Gallus gallus [7]) | Activity (Gallus gallus [8]) |
| --- | --- | --- | --- | --- | --- | --- | --- | --- |
| C=C1CC[C@H](O)C/C1=C/C=C1\CCC[C@]2(C)[C@@H]([C@H](C)CCC(C)(C)O)CC[C@@H]12 | inactive | inactive | inactive | inactive |  |  |  |  |
| C=C1CC[C@H](O)C/C1=C/C=C1\CCC[C@]2(C)[C@@H]([C@H](C)CCCCC(C)(C)O)CC[C@@H]12 |  |  |  |  | Active | Active | Active | Active |
| C=C1CC[C@H](O)C/C1=C/C=C1\CCC[C@]2(C)[C@@H](C(C)(C)O)CC[C@@H]12 | inactive | inactive | inactive | inactive |  |  |  |  |
| C=C1CC[C@H](O)C/C1=C/C=C1\CCC[C@]2(C)[C@@H]([C@H](C)CCCC(C)C)CC[C@@H]12 |  |  |  |  | Active | Active |  |  |
| C=C1CC[C@H](O)C/C1=C/C=C1\CCC[C@]2(C)[C@@H]([C@H](C)C(C)(C)O)CC[C@@H]12 | inactive | inactive | inactive | inactive |  |  |  |  |
| C=C1CC[C@H](O)C/C1=C/C=C1\CCC[C@]2(C)[C@@H]([C@H](C)CC(C)(C)O)CC[C@@H]12 | inactive | inactive | inactive | inactive |  |  |  |  |
